Reference: ChEMBL document CHEMBL5653617, “Inhibition of BRD4 attenuates tumor cell self-renewal and suppresses stem cell signaling in MYC driven medulloblastoma” (Oncotarget, 2014)
Calls of active or inactive are those of the source.

Legend:
D283 Med [1] = test: Suppression of human D283 Med cells self-renewal cultured in serum free condition assessed as reduction in formation of new neurosphere at 300 nM; type: functional, cell-based
Summary of the method: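 Cells grown as neurospheres in serum-free medium for 48 h, dissociated, and seeded in a limiting dilution from 1000 to 1 cell/well, with 300 nM drug or DMSO. After 7 days in serum-free culture, neurospheres per well counted and plotted against cells seeded.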

Daoy [2] = test: Induction of senescence in human Daoy cells assessed as increase in p16 mRNA expression at 300 nM by RT-qPCR analysis; type: functional, cell-based
Summary of the method: (§1)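 Cells treated with 300 nM drug or DMSO. p16, p21 and p27 mRNA measured by TaqMan qPCR with ΔΔCt quantitation, in triplicate.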

Daoy [3] = test: Induction of cell cycle arrest in human Daoy cells assessed as G2/M phase cells at 300 nM incubated for 48 hrs by flow cytometry analysis (reference value: 33.94 +/- 1.46%); type: functional
[4] = target: Bromodomain-containing protein 4 (Homo sapiens) (UniProt O60885); settings: D425 Med, dose 300.0 nM
Daoy [5] = test: Induction of senescence in human Daoy cells assessed as increase in beta-galactosidase level at 75 to 300 nM measured after 7 days by staining based analysis; type: functional, cell-based; settings: dose 75-300 nM, time 7.0 day
Summary of the method: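 Daoy cells treated with 75 or 300 nM drug or DMSO. Senescence-associated β-galactosidase staining performed after 7 days. Positive cells counted per high power field.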

Daoy [6] = test: Inhibition of E2F1 activity in human Daoy cells at 100 to 300 nM by luciferase based reporter assay; type: functional, cell-based; settings: dose 100-300 nM
Summary of the method: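 Cignal pathway reporter system using an E2F1-responsive luciferase reporter. Cells seeded in 24-well plates and transfected with Surefect. DMSO or drug added 8 h later, then incubated a further 24 h before luciferase readout.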

[7] = target: Bromodomain-containing protein 4 (Homo sapiens) (UniProt O60885); settings: Daoy, dose 300.0 nM
[8] = target: Bromodomain-containing protein 4 (Homo sapiens) (UniProt O60885); settings: D458 Med, dose 300.0 nM
[9] = target: Bromodomain-containing protein 4 (Homo sapiens) (UniProt O60885); settings: Daoy, dose 100-300 nM, time 48.0 hrs
Daoy [10] = test: Downregulation of IFRD1 gene expression in human Daoy cells at 300 nM by GSEA method; type: functional, cell-based
Summary of the method: (§2)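 Daoy cells treated with DMSO or 300 nM drug. RNA extracted and hybridized to Affymetrix HG-ST2.0 arrays. Analysis in R/Bioconductor with gene set enrichment analysis. Regulated transcripts defined as p < 0.05, FDR < 0.05, fold change < 0.67 (down) or > 1.5 (up).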

Daoy [11] = test: In vivo inhibition of BRD4 in athymic nude mouse xenografted with human Daoy cells assessed as reduction in SOX2 protein expression in tumor at 50 mg/kg, ip measured after 5 days by immunofluorescence analysis; type: functional, organism-based; settings: time 5.0 day
Summary of the method: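 Tumors from Daoy flank xenografts in nude mice treated 50 mg/kg i.p. or DMSO vehicle for 5 days, then sacrificed. SOX2 protein detected by immunofluorescence on tumor sections.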

D283 Med [12] = test: Induction of cell cycle arrest in human D283 Med cells assessed as S phase cells at 300 nM incubated for 48 hrs by flow cytometry analysis (reference value: 19.88 +/- 1.26 %); type: functional
Daoy [13] = test: Downregulation of CDC25B gene expression in human Daoy cells at 300 nM by GSEA method; type: functional, cell-based; summary of the method: as §2
[14] = Toxicity in athymic nude mouse xenografted with human Daoy cells assessed as change in body weight at 50 mg/kg, ip administered 5 days a week for 4 weeks and measured after 20 days; type: organism-based; settings: in vivo, 1152 h, time 48 day
Summary of the method: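 Daoy cells (1.0×10^7 in PBS) injected into the flank of athymic nude mice. Dosing began once tumors were palpable, at a mean of 52 days post inoculation. 50 mg/kg i.p. or DMSO vehicle given 5 days/week for 4 weeks, n=10, with tumors followed a further 20 days. Volume by caliper as π/6 × L × W × H. Body weight recorded 3 times weekly.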

D458 Med = test: Induction of cell cycle arrest in human D458 Med cells assessed as G2/M phase cells at 300 nM incubated for 48 hrs by flow cytometry analysis (reference value: 18.72 +/- 2.62%); type: functional
[15] = target: Bromodomain-containing protein 4 (Homo sapiens) (UniProt O60885); settings: D283 Med, dose 300.0 nM
Daoy [16] = test: Induction of senescence in human Daoy cells assessed as increase in p21 protein expression at 300 nM by immunoblot analysis; type: functional, cell-based
Summary of the method: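 Protein lysates prepared in RIPA buffer with protease inhibitors. Standard western blot with HRP-conjugated secondary antibodies and chemiluminescent detection.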

[17] = target: Bromodomain-containing protein 4 (Homo sapiens) (UniProt O60885); settings: Daoy, dose 100.0 nM, time 24-72 hrs, TDE = time-dependent effect
[18] = target: Bromodomain-containing protein 4 (Homo sapiens) (UniProt O60885); settings: D283 Med, dose 300.0 nM; remark: listed apart in the source
Daoy [19] = test: Induction of senescence in human Daoy cells assessed as increase in p21 mRNA expression at 300 nM by RT-qPCR analysis; type: functional, cell-based; summary of the method: as §1
[20] = target: Bromodomain-containing protein 4 (Homo sapiens) (UniProt O60885); settings: Daoy, dose 300.0 nM; remark: listed apart in the source
Daoy [21] = test: Induction of cell cycle arrest in human Daoy cells assessed as accumulation of cells at G1 phase at 300 nM incubated for 48 hrs by flow cytometry analysis (reference value: 50.67 +/- 3.19%); type: functional
[22] = target: Bromodomain-containing protein 4 (Homo sapiens) (UniProt O60885); settings: D283 Med, dose 300.0 nM; remark: listed apart in the source
[23] = target: Bromodomain-containing protein 4 (Homo sapiens) (UniProt O60885); settings: Daoy, dose 300.0 nM; remark: listed apart in the source
D283 Med [24] = test: Inhibition of colony formation in human D283 Med cells at 100 to 300 nM incubated for 8 to 11 days by NBT staining based methyl cellulose colony growth assay; type: functional, cell-based; settings: dose 100-300 nM, time 8-11 day
Summary of the method: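 500 cells/well suspended in DMEM with methyl cellulose (1.3% final) containing 150 or 300 nM drug or DMSO, plated in triplicate. Colonies formed over 8–11 days, then stained with NBT (1 mg/ml) for 24 h at 37 °C. Colonies of ≥50 cells counted.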

Daoy [25] = test: Downregulation of CRIP1 gene expression in human Daoy cells at 300 nM by GSEA method; type: functional, cell-based; summary of the method: as §2
D425 Med = test: Induction of cell cycle arrest in human D425 Med cells assessed as S phase cells at 300 nM incubated for 48 hrs by flow cytometry analysis (reference value: 28.96 +/- 0.89%); type: functional
[26] = target: Bromodomain-containing protein 4 (Homo sapiens) (UniProt O60885); settings: D458 Med, dose 300.0 nM; remark: listed apart in the source

For Cc1sc2c(c1C)C(c1ccc(Cl)cc1)=N[C@@H](CC(=O)OC(C)(C)C)c1nnc(C)n1-2, the Activity (D283 Med [1]) was “Active”, the Activity (Daoy [2]) was “Active” and the Activity (Daoy [3]) was 16.813%. For the same molecule, the inhibition [4] was “Active”, the Activity (Daoy [5]) was “Active” and the inhibition (Daoy [6]) was “Active”. The inhibition [7] was “Active”, the inhibition [8] was “Active” and the inhibition [9] was “Dose-Dependent Effect”. The Activity (Daoy [10]) was “Active”, the inhibition (Daoy [11]) was “Active” and the Activity (D283 Med [12]) was 14.093%. The Activity (Daoy [13]) was “Active”, the Activity [14] was “Non-Toxic” and the Activity (D458 Med) was 23.266%. The inhibition [15] was “Active”, the Activity (Daoy [16]) was “Active” and the inhibition [17] was “Tde”. The inhibition [18] was “Active”, the Activity (Daoy [19]) was “Active” and the inhibition [20] was “Active”. The Activity (Daoy [21]) was 79.416%, the inhibition [22] was “Active” and the inhibition [23] was “Active”. For the same molecule, the inhibition (D283 Med [24]) was “Active”, the Activity (Daoy [25]) was “Active” and the Activity (D425 Med) was 28.636%. The inhibition [26] was “Active”.
